The record followed here is ChEMBL document CHEMBL3259691, “Synthesis and cytotoxic activity of nitric oxide-releasing isosteviol derivatives” (Bioorg Med Chem Lett, 2014).

Assay [1] can be described thus: Cytotoxicity against mouse B16F10 cells after 48 hrs by MTT assay. The settings on record: B16-F10, 48 h. The assay is classed as functional, cell-based. An outline of the steps:
(§1)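 Cells seeded in 96-well plates, exposed to compounds at various concentrations for 48 h at 37°C, 5% CO2. MTT (0.5 mg/mL) then added for 4 h, supernatant removed, formazan dissolved in DMSO, absorbance read at 570 nm. Percent inhibition of proliferation calculated per concentration; IC50 derived from dose-dependent response.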

A further assay deals with HepG2. As to the kind of experiment: Cytotoxicity against human HepG2 cells after 48 hrs by MTT assay. Particulars: HepG2, 48 h. The assay is classed as functional, cell-based. An outline of the steps:
as §1

Structures are written as SMILES.

In the case of `C[C@@]12CC[C@@H]3[C@@](CC[C@H]4[C@@]3(C)CCC[C@@]4(C)C(=O)NCC(=O)OCCOc3no[n+]([O-])c3S(=O)(=O)c3ccccc3)(CC(=O)O1)C2`, in assay [1], the 50% inhibitory concentration (IC50) turned out to be 3.52 µM.

`C[C@@]12CC[C@@H]3[C@@](CC[C@H]4[C@@]3(C)CCC[C@@]4(C)C(=O)NCC(=O)OCCOc3no[n+]([O-])c3S(=O)(=O)c3ccccc3)(CC1=O)C2`: the IC50 was more than 50 µM with HepG2 and 2.76 µM in assay [1]. `C[C@@]12CC[C@@H]3[C@@](CC[C@H]4[C@@]3(C)CCC[C@@]4(C)C(=O)NCC(=O)OCCCOc3no[n+]([O-])c3S(=O)(=O)c3ccccc3)(CC1=O)C2` returned an IC50 in assay [1] of 8.06 µM. Turning to `C[C@@]12CC[C@@H]3[C@@](CC[C@H]4[C@@]3(C)CCC[C@@]4(C)C(=O)NCC(=O)OCC#CCOc3no[n+]([O-])c3S(=O)(=O)c3ccccc3)(CC1=O)C2`, the 50% inhibitory concentration (IC50) in the assay on HepG2 stood at 4.24 µM; in assay [1] it was 0.25 µM. As to `C[C@@]12CC[C@@H]3[C@@](CC[C@H]4[C@@]3(C)CCC[C@@]4(C)C(=O)NCC(=O)OCCCOc3no[n+]([O-])c3S(=O)(=O)c3ccccc3)(CC(=O)O1)C2`, it took 2.05 µM to reach half-maximal inhibition in assay [1] (IC50). In assay [1], `C[C@]12CC[C@@H]3[C@](CC[C@H]4[C@@]3(C)CCC[C@@]4(C)C(=O)NCC(=O)OCCCCOc3no[n+]([O-])c3S(=O)(=O)c3ccccc3)(C1)C(C=O)O2` (some centres not stated) yielded an IC50 of 5.21 µM. Regarding `C=C1C(=O)[C@@]2(C)CC[C@@H]3[C@]1(CC[C@H]1[C@@]3(C)CCC[C@@]1(C)C(=O)NCC(=O)OCCOc1no[n+]([O-])c1S(=O)(=O)c1ccccc1)C2`, the IC50 in the assay with HepG2 was 7.13 µM; in assay [1] it was 1.01 µM.

On to `C=C1C(=O)[C@@]2(C)CC[C@@H]3[C@]1(CC[C@H]1[C@@]3(C)CCC[C@@]1(C)C(=O)NCC(=O)OCCCOc1no[n+]([O-])c1S(=O)(=O)c1ccccc1)C2`, for which the results for the IC50 (with HepG2; in assay [1]) were 38.6 µM and 0.016 µM, respectively.

With `C=C[C@]12CC[C@H]3[C@@](C)(CCC[C@@]3(C)C(=O)O)[C@@H]1CC[C@](C)(COC(=O)CCC(=O)OCCOc1no[n+]([O-])c1S(=O)(=O)c1ccccc1)C2`, the half-maximal inhibitory concentration (IC50) came to 6.44 µM in the assay on HepG2 and 1.98 µM in assay [1].

As for `C=C[C@]12CC[C@H]3[C@@](C)(CCC[C@@]3(C)C(=O)O)[C@@H]1CC[C@](C)(COC(=O)CCC(=O)OCCCOc1no[n+]([O-])c1S(=O)(=O)c1ccccc1)C2`, the IC50 in assay [1] was more than 50 µM. For the compound `C=C[C@]12CC[C@H]3[C@@](C)(CCC[C@@]3(C)C(=O)O)[C@@H]1CC[C@](C)(COC(=O)CCC(=O)OCC#CCOc1no[n+]([O-])c1S(=O)(=O)c1ccccc1)C2`, the half-maximal inhibitory concentration (IC50) with HepG2 is 7.54 µM; in assay [1], 3.84 µM. In the assay on HepG2, `COC(=O)[C@]1(C)CCC[C@@]2(C)[C@@H]3CC[C@@]4(C)C[C@]3(CC[C@@H]21)C/C4=N\OC(=O)CCC(=O)OCCOc1no[n+]([O-])c1S(=O)(=O)c1ccccc1` yielded a concentration for half-maximal inhibition (IC50) of 30.2 µM.

For `COC(=O)[C@]1(C)CCC[C@@]2(C)[C@@H]3CC[C@@]4(C)C[C@]3(CC[C@@H]21)C/C4=N\OC(=O)CCC(=O)OCCCOc1no[n+]([O-])c1S(=O)(=O)c1ccccc1`, half-maximal inhibition in the assay on HepG2 (IC50) was put at 33.4 µM. The same measure, in the same setting: for `COC(=O)[C@]1(C)CCC[C@@]2(C)[C@@H]3CC[C@@]4(C)C[C@]3(CC[C@@H]21)C/C4=N\OC(=O)CCC(=O)OCCCCOc1no[n+]([O-])c1S(=O)(=O)c1ccccc1` the value was 5.16 µM. With `COC(=O)[C@]1(C)CCC[C@@]2(C)[C@@H]3CC[C@@]4(C)C[C@]3(CC[C@@H]21)C/C4=N\OC(=O)CCC(=O)OCCOCCOc1no[n+]([O-])c1S(=O)(=O)c1ccccc1`, the IC50 in the assay with HepG2 was 2.75 µM; in assay [1], 2.12 µM. On to `COC(=O)[C@]12CCC(C)(C)C[C@H]1[C@H]1C(=O)C=C3[C@@]4(C)C=C(C#N)C(=O)C(C)(C)[C@@H]4CC[C@@]3(C)[C@]1(C)CC2` [BARDOXOLONE METHYL], for which the half-inhibitory concentration (IC50) was 4.99 µM in the assay with HepG2 and 5.85 µM in assay [1]. Compound `CC[C@@]1(O)C(=O)OCc2c1cc1n(c2=O)Cc2cc3ccccc3nc2-1` [CAMPTOTHECIN] yielded an IC50 in assay [1] of 2.78 µM.

Regarding `C[C@@]12CC[C@@H]3[C@@](CC[C@H]4[C@@]3(C)CCC[C@@]4(C)C(=O)O)(CC1=O)C2` [ISOSTEVIOL], the IC50 (in the assay with HepG2; in assay [1]) was more than 100 µM in each case.
